Test results taken from ChEMBL document CHEMBL2424574, “Structure-activity relationships and pharmacophore model of a noncompetitive pyrazoline containing class of GluN2C/GluN2D selective antagonists” (J Med Chem, 2013).

Columns and labels:
[1] = target: Glutamate receptor ionotropic, NMDA 2D (Rattus norvegicus) (UniProt Q62645); test: Negative allosteric modulation of recombinant rat GluN2D receptor expressed in Xenopus laevis oocytes at 100 uM by two-electrode voltage clamp method; format: cell-based; settings: Oocyte
Outline: (§1)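 Two-electrode voltage clamp of Xenopus oocytes expressing rat GluN1 with GluN2A, 2B, 2C or 2D. Holding potential −40 mV in recording solution (mM: 90 NaCl, 1 KCl, 0.5 BaCl2, 0.005 EDTA, 10 HEPES, pH 7.4, 23 °C). Compounds diluted from 20 mM DMSO stocks to 0.05–0.1% final DMSO. IC50 from a Hill fit to the averaged composite concentration–response curve, 5–24 oocytes from 2–4 frogs.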

[2] = target: Glutamate receptor ionotropic, NMDA 2C (Rattus norvegicus) (UniProt Q00961); test: Negative allosteric modulation of recombinant rat GluN2C receptor expressed in Xenopus laevis oocytes at 100 uM by two-electrode voltage clamp method; format: cell-based; settings: Oocyte; outline: as §1
[3] = target: Glutamate receptor ionotropic, NMDA 2B (Rattus norvegicus) (UniProt Q00960); test: Negative allosteric modulation of recombinant rat GluN2B receptor expressed in Xenopus laevis oocytes at 100 uM by two-electrode voltage clamp method; format: cell-based; settings: Oocyte; outline: as §1
[4] = target: Glutamate receptor ionotropic, NMDA 2A (Rattus norvegicus) (UniProt Q00959); test: Negative allosteric modulation of recombinant rat GluN2A receptor expressed in Xenopus laevis oocytes at 100 uM by two-electrode voltage clamp method; format: cell-based; settings: Oocyte; outline: as §1
[5] = target: Glutamate receptor ionotropic, NMDA 2D (Homo sapiens, UniProt O15399+Q05586); test: Inhibition of NMDA GluN2D receptor (unknown origin)
Homo sapiens = species on record: Homo sapiens; test: Selectivity ratio of IC50 for NMDA GluN2B receptor (unknown origin) to IC50 for NMDA GluN2D receptor (unknown origin)
Rattus norvegicus [6] = species on record: Rattus norvegicus; test: Selectivity ratio of IC50 for recombinant rat GluN2B receptor to IC50 for recombinant rat GluN2D receptor
Outline: (§2)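 Rat GluN1 co-expressed with GluN2A, GluN2B or GluN2D in Xenopus oocytes. Two-electrode voltage clamp at −40 mV in 90 NaCl, 1 KCl, 0.5 BaCl2, 0.005 EDTA, 10 HEPES (mM), pH 7.4, 23 °C; final DMSO 0.1–0.05%. IC50s came from Hill fits to averaged composite concentration-response curves (5–24 oocytes, 2–4 frogs). Ratio is GluN2A or GluN2B IC50 over GluN2D IC50.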

[7] = target: Glutamate receptor ionotropic, NMDA 2B (Rattus norvegicus, UniProt P35439+Q00960); test: Negative allosteric modulation of recombinant rat GluN2B receptor expressed in Xenopus laevis oocytes by two-electrode voltage clamp method; format: cell-based, Oocyte; outline: as §1
[8] = target: Glutamate receptor ionotropic, NMDA 2C (Rattus norvegicus, UniProt P35439+Q00961); test: Negative allosteric modulation of recombinant rat GluN2C receptor expressed in Xenopus laevis oocytes by two-electrode voltage clamp method; format: cell-based, Oocyte; outline: as §1
[9] = target: Glutamate receptor ionotropic, NMDA 2D (Rattus norvegicus, UniProt P35439+Q62645); test: Negative allosteric modulation of recombinant rat GluN2D receptor expressed in Xenopus laevis oocytes by two-electrode voltage clamp method; format: cell-based, Oocyte; outline: as §1
[10] = target: Glutamate receptor ionotropic, NMDA 2A (Rattus norvegicus, UniProt P35439+Q00959); test: Negative allosteric modulation of recombinant rat GluN2A receptor expressed in Xenopus laevis oocytes by two-electrode voltage clamp method; format: cell-based, Oocyte; outline: as §1
Rattus norvegicus [11] = species on record: Rattus norvegicus; test: Selectivity ratio of IC50 for recombinant rat GluN2A receptor to IC50 for recombinant rat GluN2D receptor; outline: as §2
Liver microsomes [12] = test: Half life in human liver microsomes at 1 uM; format: ADME, Microsome
Outline: (§3)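 Human liver microsomes 0.5 mg/mL in 100 mM potassium phosphate pH 7.4 with 5 mM MgCl2 and 1 μM test compound. Preincubated 3 min at 37 °C, then started with 1 mM NADPH, with a testosterone control in parallel. Sampled at 0, 10, 20, 30 and 60 min and quenched in cold acetonitrile/water with formic acid and internal standard. Percent remaining by LC-MS/MS (MRM) versus time 0. t1/2 = 0.693/k from the ln-remaining slope; CLint = k/protein concentration.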

Liver microsomes [13] = test: Intrinsic clearance in human liver microsomes measured per mg of protein at 1 uM by LC-MS/MS analysis; format: ADME, Microsome; outline: as §3
Liver microsomes [14] = test: Metabolic stability in human liver microsomes assessed as compound remaining at 1 uM after 60 mins by LC-MS/MS analysis; format: ADME, Microsome; settings: 1 h; outline: as §3
Liver microsomes [15] = test: Metabolic stability in human liver microsomes assessed as compound remaining at 1 uM after 30 mins by LC-MS/MS analysis; format: ADME, Microsome; settings: 0.5 h; outline: as §3
Liver microsomes [16] = test: Metabolic stability in human liver microsomes assessed as compound remaining at 1 uM after 20 mins by LC-MS/MS analysis; format: ADME, Microsome; outline: as §3
Liver microsomes [17] = test: Metabolic stability in human liver microsomes assessed as compound remaining at 1 uM after 10 mins by LC-MS/MS analysis; format: ADME, Microsome; outline: as §3
MDCK [18] = test: Permeability across basolateral to apical side in dog MDCK cells expressing MDR1 assessed as compound recovery at 5 uM after 120 mins by LC-MS/MS analysis; format: ADME, cell-based, Canis lupus familiaris; settings: 2 h
Outline: (§4)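 MDR1-MDCK monolayers grown to confluence on collagen-coated polycarbonate membranes. Assay buffer was HBSS with 10 mM HEPES and 15 mM glucose, pH 7.4, and the receiver side also held 1% BSA. Monolayers were dosed apically (A-to-B) or basolaterally (B-to-A) at 5 μM, 37 °C, 5% CO2. Donor and receiver were sampled at 120 min, in duplicate, by LC-MS/MS (ESI). Papp and percent recovery were calculated from receiver/donor concentrations.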

MDCK [19] = test: Apparent permeability across basolateral to apical side in dog MDCK cells expressing MDR1 at 5 uM after 120 mins by LC-MS/MS analysis; format: ADME, cell-based, Canis lupus familiaris; settings: 2 h; outline: as §4
MDCK [20] = test: Permeability across apical to basolateral side in dog MDCK cells expressing MDR1 assessed as compound recovery at 5 uM after 120 mins by LC-MS/MS analysis; format: ADME, cell-based, Canis lupus familiaris; settings: 2 h; outline: as §4
MDCK [21] = test: Apparent permeability across apical to basolateral side in dog MDCK cells expressing MDR1 at 5 uM after 120 mins by LC-MS/MS analysis; format: ADME, cell-based, Canis lupus familiaris; settings: 2 h; outline: as §4

Chain of Glutamate receptor ionotropic, NMDA 2B (Rattus norvegicus) (Q00960 27-1482 limits assumed): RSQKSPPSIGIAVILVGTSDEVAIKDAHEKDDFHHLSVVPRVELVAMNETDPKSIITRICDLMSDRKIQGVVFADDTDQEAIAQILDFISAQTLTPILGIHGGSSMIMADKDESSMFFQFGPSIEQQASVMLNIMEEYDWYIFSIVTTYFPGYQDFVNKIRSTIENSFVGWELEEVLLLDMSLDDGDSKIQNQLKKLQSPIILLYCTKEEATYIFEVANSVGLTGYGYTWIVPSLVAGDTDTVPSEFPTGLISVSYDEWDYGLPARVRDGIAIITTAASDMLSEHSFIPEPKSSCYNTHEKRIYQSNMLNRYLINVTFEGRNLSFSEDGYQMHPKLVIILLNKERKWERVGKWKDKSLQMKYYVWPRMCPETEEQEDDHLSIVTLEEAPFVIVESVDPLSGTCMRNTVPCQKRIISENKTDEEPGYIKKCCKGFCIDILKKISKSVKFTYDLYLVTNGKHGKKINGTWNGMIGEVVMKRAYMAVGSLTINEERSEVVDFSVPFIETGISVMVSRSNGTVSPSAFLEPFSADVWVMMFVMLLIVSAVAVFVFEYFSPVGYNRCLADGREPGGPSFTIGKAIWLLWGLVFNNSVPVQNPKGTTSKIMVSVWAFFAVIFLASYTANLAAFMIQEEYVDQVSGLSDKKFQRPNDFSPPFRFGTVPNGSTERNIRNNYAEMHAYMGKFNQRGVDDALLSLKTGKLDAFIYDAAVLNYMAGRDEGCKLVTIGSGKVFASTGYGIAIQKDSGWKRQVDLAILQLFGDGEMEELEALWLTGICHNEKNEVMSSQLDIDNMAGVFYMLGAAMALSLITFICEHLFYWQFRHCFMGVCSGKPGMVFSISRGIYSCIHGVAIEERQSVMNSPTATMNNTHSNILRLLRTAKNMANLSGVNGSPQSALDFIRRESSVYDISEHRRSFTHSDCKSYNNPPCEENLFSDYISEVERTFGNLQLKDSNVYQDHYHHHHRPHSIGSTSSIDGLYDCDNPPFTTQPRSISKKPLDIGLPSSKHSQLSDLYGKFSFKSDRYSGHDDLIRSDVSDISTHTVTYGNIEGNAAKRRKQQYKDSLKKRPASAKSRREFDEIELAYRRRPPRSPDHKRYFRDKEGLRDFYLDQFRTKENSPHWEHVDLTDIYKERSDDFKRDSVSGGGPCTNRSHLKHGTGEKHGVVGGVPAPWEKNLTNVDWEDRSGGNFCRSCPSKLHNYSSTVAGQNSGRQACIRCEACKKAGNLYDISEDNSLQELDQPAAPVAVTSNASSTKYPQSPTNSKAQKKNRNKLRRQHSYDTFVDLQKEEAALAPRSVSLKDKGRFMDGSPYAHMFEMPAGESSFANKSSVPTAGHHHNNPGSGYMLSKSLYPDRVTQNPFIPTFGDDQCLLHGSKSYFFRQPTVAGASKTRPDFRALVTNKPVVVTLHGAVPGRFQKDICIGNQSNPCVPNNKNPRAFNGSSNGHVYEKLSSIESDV
Chain of Glutamate receptor ionotropic, NMDA 2C (Q00961 whole entry, one chain of several): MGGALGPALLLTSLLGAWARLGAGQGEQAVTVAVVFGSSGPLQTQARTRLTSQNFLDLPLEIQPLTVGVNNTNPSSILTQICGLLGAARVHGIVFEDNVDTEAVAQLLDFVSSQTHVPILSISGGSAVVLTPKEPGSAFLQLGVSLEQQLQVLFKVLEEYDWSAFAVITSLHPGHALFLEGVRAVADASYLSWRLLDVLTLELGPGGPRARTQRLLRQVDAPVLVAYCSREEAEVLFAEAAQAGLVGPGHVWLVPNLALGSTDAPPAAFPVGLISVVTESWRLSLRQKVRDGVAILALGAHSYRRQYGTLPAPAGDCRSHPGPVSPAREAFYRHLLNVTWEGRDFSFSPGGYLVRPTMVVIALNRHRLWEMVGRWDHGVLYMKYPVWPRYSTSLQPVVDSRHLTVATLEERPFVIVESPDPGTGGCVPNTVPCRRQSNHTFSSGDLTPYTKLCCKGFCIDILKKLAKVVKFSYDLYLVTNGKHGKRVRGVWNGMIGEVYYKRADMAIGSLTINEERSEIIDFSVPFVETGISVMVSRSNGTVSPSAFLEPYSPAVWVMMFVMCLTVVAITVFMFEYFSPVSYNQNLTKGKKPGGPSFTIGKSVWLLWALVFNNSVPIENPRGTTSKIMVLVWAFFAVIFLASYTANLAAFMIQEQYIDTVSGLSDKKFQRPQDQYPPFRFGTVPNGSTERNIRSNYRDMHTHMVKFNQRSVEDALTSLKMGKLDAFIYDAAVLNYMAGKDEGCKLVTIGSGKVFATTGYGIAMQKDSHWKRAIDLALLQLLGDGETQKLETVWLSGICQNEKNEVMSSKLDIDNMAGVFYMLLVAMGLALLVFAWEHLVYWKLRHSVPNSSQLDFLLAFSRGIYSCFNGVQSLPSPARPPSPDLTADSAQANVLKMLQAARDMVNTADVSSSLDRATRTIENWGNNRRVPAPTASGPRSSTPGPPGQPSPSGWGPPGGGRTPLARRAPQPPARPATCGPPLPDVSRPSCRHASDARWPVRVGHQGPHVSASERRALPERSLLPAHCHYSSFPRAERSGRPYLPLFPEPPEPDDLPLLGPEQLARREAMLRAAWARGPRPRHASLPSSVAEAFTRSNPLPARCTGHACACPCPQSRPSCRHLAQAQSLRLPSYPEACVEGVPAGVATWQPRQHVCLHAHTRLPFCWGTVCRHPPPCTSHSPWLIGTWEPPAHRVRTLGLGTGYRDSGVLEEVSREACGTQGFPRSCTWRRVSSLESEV
Chain of Glutamate receptor ionotropic, NMDA 2C (Rattus norvegicus) (Q00961 20-1237 limits assumed): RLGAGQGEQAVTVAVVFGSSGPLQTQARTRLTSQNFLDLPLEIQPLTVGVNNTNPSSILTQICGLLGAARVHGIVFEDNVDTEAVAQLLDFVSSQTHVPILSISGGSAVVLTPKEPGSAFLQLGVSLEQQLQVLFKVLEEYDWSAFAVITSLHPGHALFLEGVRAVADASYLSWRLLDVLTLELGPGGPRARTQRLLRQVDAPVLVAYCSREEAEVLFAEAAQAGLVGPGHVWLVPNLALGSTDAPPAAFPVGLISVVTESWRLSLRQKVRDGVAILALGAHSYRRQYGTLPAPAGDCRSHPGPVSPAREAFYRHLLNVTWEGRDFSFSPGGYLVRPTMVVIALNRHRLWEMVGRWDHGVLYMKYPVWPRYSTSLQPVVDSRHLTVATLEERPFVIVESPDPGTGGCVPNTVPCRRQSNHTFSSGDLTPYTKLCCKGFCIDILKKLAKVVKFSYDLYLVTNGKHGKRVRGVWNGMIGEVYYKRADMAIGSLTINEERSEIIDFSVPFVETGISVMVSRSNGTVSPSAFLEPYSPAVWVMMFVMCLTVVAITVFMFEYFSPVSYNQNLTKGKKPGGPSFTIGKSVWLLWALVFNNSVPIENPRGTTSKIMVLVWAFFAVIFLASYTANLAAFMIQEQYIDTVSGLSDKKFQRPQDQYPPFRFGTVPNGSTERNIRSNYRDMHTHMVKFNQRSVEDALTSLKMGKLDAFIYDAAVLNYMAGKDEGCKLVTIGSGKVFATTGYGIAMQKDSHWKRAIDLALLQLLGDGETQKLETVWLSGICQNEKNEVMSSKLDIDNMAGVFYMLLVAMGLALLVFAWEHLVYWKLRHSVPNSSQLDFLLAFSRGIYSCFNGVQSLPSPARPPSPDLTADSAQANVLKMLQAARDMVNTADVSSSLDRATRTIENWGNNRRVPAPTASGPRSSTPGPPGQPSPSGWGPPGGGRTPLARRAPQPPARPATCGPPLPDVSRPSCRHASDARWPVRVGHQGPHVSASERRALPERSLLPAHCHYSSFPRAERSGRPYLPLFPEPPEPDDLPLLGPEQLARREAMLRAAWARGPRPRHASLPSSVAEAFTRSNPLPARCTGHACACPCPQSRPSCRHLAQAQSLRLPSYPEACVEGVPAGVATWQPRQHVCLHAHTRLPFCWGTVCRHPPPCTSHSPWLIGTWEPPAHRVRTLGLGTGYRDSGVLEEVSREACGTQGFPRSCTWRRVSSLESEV

| SMILES | inhibition [3] [%] | inhibition [4] [%] | Ratio IC50 (Rattus norvegicus [6]) | IC50 [7] [µM] | IC50 [8] [µM] | IC50 [9] [µM] | IC50 [10] [µM] | Ratio IC50 (Rattus norvegicus [11]) | other results |
| --- | --- | --- | --- | --- | --- | --- | --- | --- | --- |
| COC(=O)CCC(=O)N1N=C(c2c(-c3ccccc3)c3cc(Cl)ccc3[nH]c2=O)CC1c1ccc(Br)cc1 (stereo not drawn) | < 30 | < 30 |  |  |  |  |  |  | inhibition [1]: < 30%; inhibition [2]: < 30% |
| Cc1ccc2[nH]c(=O)c(C3=NN(C(=O)CCC(=O)O)C(c4ccc(Br)cc4)C3)c(-c3ccccc3)c2c1 (stereo not drawn) |  |  |  |  |  |  |  |  | IC50 [5]: 2.7 µM; Ratio IC50 (Homo sapiens): 41 |
| O=C(O)CCC(=O)N1N=C(c2c(-c3ccccc3)c3cc(Cl)ccc3[nH]c2=O)CC1c1ccc2c(c1)OCO2 (stereo not drawn) |  | < 30 | 4 | 90 | 23 | 23 |  |  |  |
| O=C(O)/C=C/C(=O)N1N=C(c2c(-c3ccccc3)c3cc(Cl)ccc3[nH]c2=O)CC1c1ccc(Br)cc1 (stereo not drawn) | < 30 | < 30 |  |  | 2.1 | 1.4 |  |  |  |
| COC(=O)CCCN1N=C(c2c(-c3ccc(Cl)cc3)c3ccccc3[nH]c2=O)CC1c1ccc(Cl)cc1 (stereo not drawn) | < 30 | < 30 |  |  |  |  |  |  | inhibition [1]: < 30%; inhibition [2]: < 30% |
| O=C(O)/C=C\C(=O)N1N=C(c2c(-c3ccc(Br)cc3)c3ccccc3[nH]c2=O)CC1c1ccc(Cl)cc1 (stereo not drawn) |  |  | 30 | 17 | 1 | 0.57 | 12 | 21 |  |
| COC(=O)/C=C/C(=O)N1N=C(c2c(-c3ccc(Br)cc3)c3ccccc3[nH]c2=O)CC1c1ccc(Cl)cc1 (stereo not drawn) | < 30 | < 30 |  |  | 59 | 95 |  |  |  |
| O=C(O)/C=C\C(=O)N1N=C(c2c(-c3ccccc3)c3cc(Cl)ccc3[nH]c2=O)CC1c1ccc(Br)cc1 (stereo not drawn) |  |  | 7 | 37 | 8.9 | 5 | 74 | 15 |  |
| O=C(O)CCC(=O)N1N=C(c2c(O)nc3ccc(Cl)cc3c2-c2ccccc2)CC1c1ccccc1 (stereo not drawn) | < 30 | < 30 |  |  |  |  |  |  |  |
| O=C(CCCF)N1N=C(c2c(-c3ccc(Cl)cc3)c3ccccc3[nH]c2=O)CC1c1ccc(Cl)cc1 (stereo not drawn) | < 30 | < 30 |  |  |  |  |  |  | t1/2 (Liver microsomes [12]): 35 min; CLint (Liver microsomes [13]): 40 µL/min/mg; Stability (Liver microsomes [14]): 39%; Stability (Liver microsomes [15]): 49%; Stability (Liver microsomes [16]): 49%; Stability (Liver microsomes [17]): 67%; Drug recovery (MDCK [18]): 67%; Papp (MDCK [19]): 9.52 ×10⁻⁶ cm/s; Drug recovery (MDCK [20]): 43%; Papp (MDCK [21]): 3.88 ×10⁻⁶ cm/s; inhibition [1]: < 30%; inhibition [2]: < 30% |

Further lines, with some results ahead:

| inhibition [3] [%] | inhibition [4] [%] | Ratio IC50 (Rattus norvegicus [6]) | IC50 [7] [µM] | IC50 [8] [µM] | IC50 [9] [µM] | IC50 [10] [µM] | Ratio IC50 (Rattus norvegicus [11]) | SMILES | other results |
| --- | --- | --- | --- | --- | --- | --- | --- | --- | --- |
| < 30 |  |  |  | 12 | 7 | 156 | 22 | N#Cc1ccc(-c2c(C3=NN(C(=O)CCC(=O)O)C(c4ccc(Cl)cc4)C3)c(=O)[nH]c3ccccc23)cc1 (stereo not drawn) |  |
| < 30 | < 30 |  |  |  |  |  |  | O=C(O)CCC(=O)N1N=C(c2c(-c3ccccc3)c3cc(Cl)ccc3[nH]c2=O)CC1c1ccc(C(=O)O)cc1 (stereo not drawn) | inhibition [1]: < 30%; inhibition [2]: < 30% |
|  | < 30 |  |  | 3.6 | 3.1 |  |  | O=C(O)CCC(=O)N1N=C(c2c(-c3ccccc3)c3cc(Cl)ccc3[nH]c2=O)CC1c1ccc(Br)cc1 (stereo not drawn) |  |
| < 30 | < 30 |  |  | 39 | 19 |  |  | CN(C)c1ccc(C2CC(c3c(-c4ccccc4)c4cc(Cl)ccc4[nH]c3=O)=NN2C(=O)CCC(=O)O)cc1 (stereo not drawn) |  |
| < 30 | < 30 |  |  | 93 |  |  |  | COC(=O)c1ccc(C2CC(c3c(-c4ccccc4)c4cc(Cl)ccc4[nH]c3=O)=NN2C(=O)CCC(=O)O)cc1 (stereo not drawn) |  |
|  |  | 12 | 113 | 10 | 9.1 | 64 | 7 | O=C(O)CCC(=O)N1N=C(c2c(-c3ccc(Br)cc3)c3ccccc3[nH]c2=O)CC1c1ccccc1 (stereo not drawn) |  |
|  |  | 67 | 34 | 0.95 | 0.51 | 19 | 37 | O=C(O)CCC(=O)N1N=C(c2c(-c3ccc(Cl)cc3)c3ccccc3[nH]c2=O)CC1c1ccc(Br)cc1 (stereo not drawn) |  |
| < 30 | < 30 |  |  | 5.5 | 4.5 |  |  | O=C(O)CCC(=O)N1N=C(c2c(-c3ccccc3)c3cc(Cl)ccc3[nH]c2=O)CC1c1ccc(Cl)cc1 (stereo not drawn) |  |
| < 30 | < 30 |  |  | 19 | 13 |  |  | N#Cc1cccc(-c2c(C3=NN(C(=O)CCC(=O)O)C(c4ccc(Cl)cc4)C3)c(=O)[nH]c3ccccc23)c1 (stereo not drawn) |  |
|  |  | 34 | 34 | 1.4 | 1 | 19 | 19 | O=C(O)CCC(=O)N1N=C(c2c(-c3ccc(F)c(Cl)c3)c3ccccc3[nH]c2=O)CC1c1ccc(Cl)cc1 (stereo not drawn) |  |
|  |  | 53 | 28 | 0.91 | 0.53 | 12 | 23 | O=C(O)CCC(=O)N1N=C(c2c(-c3ccc(Cl)c(F)c3)c3ccccc3[nH]c2=O)CC1c1ccc(Cl)cc1 (stereo not drawn) |  |
|  |  | 30 | 42 | 2.5 | 1.4 | 33 | 24 | Cc1ccc(-c2c(C3=NN(C(=O)CCC(=O)O)C(c4ccc(Cl)cc4)C3)c(=O)[nH]c3ccccc23)cc1 (stereo not drawn) |  |
